Assay results published in ChEMBL document CHEMBL1133012, “QSAR based on biological microcalorimetry” (J Med Chem, 2000).

How the values were obtained:
[1] = Partition coefficient was obtained using Taylor-Aris diffusion process.; format: ADME; conditions: E. coli cells
Outline: (§1)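 Partition coefficient by Taylor-Aris diffusion in the same cells as the screen. Cells from a liquid-nitrogen ampule were put in 25 mL 1/4 Ringer's solution; 15 mL of this was diluted with a further 24 mL 1/4 Ringer's. Water bath held at 298.15 K. Carrier pumped at least 10 min or to stable baseline before first injection. Retention time and half-height peak width taken from dispersion curve. At least two replicates per solute.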

[2] = tested on: Escherichia coli; assay: Normal diffusion coefficient in water for Escherichia coli; format: ADME, organism-based; set-up: unit not given here; outline: as §1
[3] = tested on: Escherichia coli; assay: Observed diffusion coefficient in organic solvent for Escherichia coli; format: ADME, organism-based; set-up: unit not given here; outline: as §1
[4] = tested on: Escherichia coli; assay: Potency against Escherichia coli was determined microcalorimetrically at the dose of 2.619 uMol/L; format: functional, organism-based

Row | Compound | logP [1] | DW [2] | Dobs [3] | Log D50 [4]
1 | COc1ccc(C(=O)NNC(=O)c2ccccc2)cc1 | -1 | 9.86 | 8.98 | 2.6
2 | Cc1ccc(C(=O)NNC(=O)c2ccccc2)cc1 | -0.956 | 12.24 | 11.02 | 2.54
3 | CC(C)(C)c1ccc(C(=O)NNC(=O)c2ccccc2)cc1 | -0.799 | 17.5 | 15.1 | 3.21
4 | O=C(NNC(=O)c1ccc([N+](=O)[O-])cc1)c1ccccc1 | -1.14 | 10.879 | 10.15 | 2.38
5 | CCCCCc1ccc(C(=O)NNC(=O)c2ccccc2)cc1 | -0.652 | 21.15 | 17.3 | 3.05
6 | O=C(NNC(=O)c1ccc(Br)cc1)c1ccccc1 | -0.879 | 13.47 | 11.9 | 2.73
7 | O=C(NNC(=O)c1ccccc1)c1ccccc1 | -1.09 | 9.94 | 9.2 | 2.28
8 | O=C(NNC(=O)c1ccc(-c2ccccc2)cc1)c1ccccc1 | -0.787 | 16.98 | 14.6 | 3.24
